The record followed here is ChEMBL document CHEMBL1131198, “From micromolar to nanomolar affinity: a systematic approach to identify the binding site of CGRP at the human calcitonin gene-related peptide 1 receptor” (J Med Chem, 1998).

Square brackets hold non-standard residues; d marks the D form. Peptide text beside a SMILES is read from it. Tic = O=C(O)[C@@H]1Cc2ccccc2CN1

Chain of Calcitonin gene-related peptide type 1 receptor (Q16602 whole entry): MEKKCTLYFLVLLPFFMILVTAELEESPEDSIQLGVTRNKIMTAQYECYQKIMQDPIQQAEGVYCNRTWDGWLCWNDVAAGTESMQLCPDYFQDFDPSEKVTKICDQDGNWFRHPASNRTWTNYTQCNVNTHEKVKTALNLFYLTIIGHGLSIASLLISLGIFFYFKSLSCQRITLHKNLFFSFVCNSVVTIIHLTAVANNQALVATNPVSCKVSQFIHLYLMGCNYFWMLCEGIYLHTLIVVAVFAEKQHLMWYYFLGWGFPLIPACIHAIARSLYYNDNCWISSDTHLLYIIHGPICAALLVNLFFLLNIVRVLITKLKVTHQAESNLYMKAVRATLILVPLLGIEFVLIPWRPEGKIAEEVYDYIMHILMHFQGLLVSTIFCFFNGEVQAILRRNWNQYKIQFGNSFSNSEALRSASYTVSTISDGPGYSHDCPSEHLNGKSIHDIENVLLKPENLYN

The test concerns the target Calcitonin gene-related peptide type 1 receptor (Homo sapiens, UniProt Q16602). Description: CGRP1 receptor affinity on human neuroblastoma cells SK-N-MC, which selectively express the human CGRP1 receptor. In short, it runs like this: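 SK-N-MC membranes (cells grown in DMEM, detached with PBS/0.02% EDTA, homogenized, pellet in Tris buffer pH 7.40 with 1% BSA, 0.1% bacitracin, stored -80 °C) diluted 1:10 in assay buffer (50 mM Tris, 150 mM NaCl, 5 mM MgCl2, 1 mM EDTA, pH 7.40).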
Regarding `CC(C)[C@H](NC(=O)[C@@H](N)Cc1ccc(O)cc1)C(=O)N1CCC[C@H]1C(=O)N[C@H](C(=O)O)[C@@H](C)O` (H-YVPT-OH), the IC50 result is recorded as “No displacement”.
For H-YVPTN-OH the value was “No displacement”; for `CC(C)[C@H](NC(=O)[C@H](CC(N)=O)NC(=O)[C@H](NC(=O)[C@@H]1CCCN1C(=O)[C@@H](NC(=O)[C@@H](N)Cc1ccc(O)cc1)C(C)C)[C@@H](C)O)C(=O)NCC(=O)N[C@@H](CO)C(=O)N[C@@H](CCC(=O)O)C(=O)N[C@@H](C)C(=O)N[C@@H](Cc1ccccc1)C(=O)O`, “No displacement”.
For H-YGSEAF-OH the value was “No displacement”.
For `CC(C)[C@H](NC(=O)[C@@H](N)Cc1ccc(O)cc1)C(=O)N1CCC[C@H]1C(=O)N[C@H](C(=O)N[C@@H](CC(N)=O)C(=O)N[C@@H](C(=O)NCC(=O)N[C@@H](CO)C(=O)N[C@@H](CCC(=O)O)C(=O)N[C@@H](C)C(=O)N[C@@H](Cc1ccccc1)C(=O)O)C(C)C)[C@@H](C)O` the value was “No displacement”; for `CC(C)[C@H](NC(=O)[C@H](CC(=O)O)NC(=O)[C@@H](NC(=O)[C@@H]1CCCN1C(=O)[C@@H](NC(=O)[C@@H](N)Cc1ccccc1)C(C)C)[C@@H](C)O)C(=O)NCC(=O)N1Cc2ccccc2C[C@H]1C(=O)N[C@@H](Cc1ccccc1)C(=O)N[C@@H](C)C(=O)N[C@@H](Cc1ccccc1)C(N)=O` (H-FVPTDVG[Tic]FAF-NH2), 146 nM; for H-YVPTNVG-OH, “No displacement”.
Turning to `C[C@H](NC(=O)[C@@H](N)Cc1ccc(O)cc1)C(=O)N[C@@H](Cc1ccccc1)C(=O)O` (H-Tyr-Ala-Phe-OH), the IC50 result is reported as “No displacement”.
For H-YVPTNVGSE-OH the value was “No displacement”.
Regarding H-YVPTNVGSEAA-OH, the 50% inhibitory concentration (IC50) entry is on record as “No displacement”.

The IC50 is the concentration at which inhibition is half-maximal.
